# Results as given in paper PMC4410366 (Biochemistry, 2015).
# “Also recorded” adds a separate entry of the source. Read-outs that look alike come from different tables or passages of the source.
# Experiments:
# [1] = molecular target: T1, recombinant murine iNOS (Mus musculus, UniProt P29477); test: Irreversible inhibition kinetics; format: biochemical; conditions: for Ki: Kitz and Wilson; for Inactivation (irreversible inhibition) of iNOS: qualitative
# [2] = molecular target: iNOS dimer (Mus musculus, UniProt P29477); test: LT-PAGE assay of iNOS dimer/monomer after inactivation; format: biochemical, murine; conditions: native iNOS control 65 ± 5
# [3] = molecular target: T1, recombinant murine iNOS; test: Determination of substrate activity; format: biochemical; conditions: up to 2 mM
# How it was run: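 Recombinant murine iNOS expressed in E. coli. NO output is read as oxyhemoglobin oxidised to metHb, by absorbance change at 401 nm over the first 60 s at 37 °C. The mix holds NADPH 100 µM, oxyHb 0.125 mg/mL and tetrahydrobiopterin 10 µM in 100 mM Hepes pH 7.4. Test compound is tested up to 2 mM. The reaction starts on adding enzyme.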
# [4] = molecular target: T2, iNOS heme cofactor (Mus musculus, UniProt P29477); test: HPLC and LC/MS determination of heme and biliverdin after treatment of iNOS; format: biochemical, murine; conditions: for Biliverdin formation: HPLC with UV or MS detection; for Heme loss: qualitative
# How it was run: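 After iNOS treatment with test compound, biliverdin is analysed by LC/MS with diode-array detection at 401 nm. Column is C18 reversed-phase, with water and acetonitrile each containing 0.1% TFA, at 1.0 mL/min. Solvent B rises linearly from 40% to 60% over 10 min, then returns to 40% within 2 min and holds 3 min.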
# [5] = molecular target: T1, recombinant murine iNOS; test: HPLC / LC/MS of amino acid metabolites from inactivation mixtures; format: biochemical; conditions: OPA/MCE derivatization HPLC
# How it was run: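 E. coli-expressed murine iNOS is incubated with test compound (2 mM stock), NADPH (39 mM stock), H4B (8 mM stock), catalase and glycerol in Hepes 100 mM pH 7.4 for 3 h at 37 °C. Aliquots are derivatised with o-phthalaldehyde/2-mercaptoethanol (20:1 v/v). Separation is C18 reversed-phase HPLC, 50 mM sodium acetate pH 5.9 to 80% methanol gradient, 1.0 mL/min, detection at 340 nm.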
# [6] = system: NOS; conditions: cited from earlier work
# [7] = molecular target: T1, recombinant murine iNOS; test: Hemoglobin assay for iNOS activity; format: biochemical; conditions: different concentrations of inhibitor and L-arginine
# [8] = molecular target: T1, recombinant murine iNOS; conditions: cited from earlier work
# [9] = molecular target: T2, iNOS heme cofactor; conditions: LC-electrospray MS and HPLC; cited from earlier work
# T1 sequence (P29477 whole entry): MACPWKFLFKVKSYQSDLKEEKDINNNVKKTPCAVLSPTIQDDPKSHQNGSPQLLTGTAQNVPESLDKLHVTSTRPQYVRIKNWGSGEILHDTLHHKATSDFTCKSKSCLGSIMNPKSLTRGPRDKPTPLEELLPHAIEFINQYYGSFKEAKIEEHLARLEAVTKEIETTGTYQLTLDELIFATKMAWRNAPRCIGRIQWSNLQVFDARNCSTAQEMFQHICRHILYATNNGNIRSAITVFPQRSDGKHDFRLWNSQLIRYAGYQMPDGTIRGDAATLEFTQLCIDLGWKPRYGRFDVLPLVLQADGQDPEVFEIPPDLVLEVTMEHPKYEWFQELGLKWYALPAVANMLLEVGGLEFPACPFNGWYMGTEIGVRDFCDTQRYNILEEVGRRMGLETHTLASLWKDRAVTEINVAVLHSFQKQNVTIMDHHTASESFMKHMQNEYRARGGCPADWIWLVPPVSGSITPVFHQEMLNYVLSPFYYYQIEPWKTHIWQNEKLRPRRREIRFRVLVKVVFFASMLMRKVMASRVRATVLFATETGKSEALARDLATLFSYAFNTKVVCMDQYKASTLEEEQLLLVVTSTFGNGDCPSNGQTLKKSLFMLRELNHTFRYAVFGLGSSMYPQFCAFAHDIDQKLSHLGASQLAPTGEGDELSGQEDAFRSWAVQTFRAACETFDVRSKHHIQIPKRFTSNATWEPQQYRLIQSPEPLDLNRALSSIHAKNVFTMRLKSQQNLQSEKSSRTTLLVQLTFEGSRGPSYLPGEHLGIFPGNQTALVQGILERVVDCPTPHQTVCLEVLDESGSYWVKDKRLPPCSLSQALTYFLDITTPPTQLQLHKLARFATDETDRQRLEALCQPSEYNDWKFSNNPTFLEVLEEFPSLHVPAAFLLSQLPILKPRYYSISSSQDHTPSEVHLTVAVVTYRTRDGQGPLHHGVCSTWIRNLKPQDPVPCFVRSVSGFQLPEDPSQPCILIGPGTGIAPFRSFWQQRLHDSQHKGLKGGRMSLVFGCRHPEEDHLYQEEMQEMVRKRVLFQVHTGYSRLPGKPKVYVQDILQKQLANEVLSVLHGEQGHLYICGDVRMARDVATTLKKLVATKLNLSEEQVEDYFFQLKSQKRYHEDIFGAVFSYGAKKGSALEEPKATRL
smiles,measurement,setting,value
CCCC(=N)NCCC[C@H](N)C(=O)O [Compound 9],kinact/KI,[1]; iNOS inactivation,3.3 ± 0.16 M⁻¹ s⁻¹
same,kinact,"[1]; iNOS inactivation, 37 °C",0.131 ± 0.0095 min⁻¹
same,Ki,[1]; iNOS inactivation,674 ± 80 µM
same,Inactivation (irreversible inhibition) of iNOS,[1],inactivators; also recorded: irreversible inhibitors; also recorded: weak irreversible inhibition
same,% iNOS Dimer remaining after inactivation,[2],47 ± 5%
same,Substrate activity (NO generation / products),[3],no nitric oxide was formed
same,Heme lost by incubation with iNOS,[4],< 5%
same,Biliverdin formation,[4],No apparent heme loss or biliverdin formation; also recorded: no biliverdin could be detected
same,Heme loss,[4],No apparent heme loss
same,Metabolites from inactivation of iNOS,[5],none was detected
"CN=C(NC)NCCCC(N)C(=O)O (stereo not shown) [Compound 6a, N^ω, N^ωω-dimethylarginine]",NOS inhibition,[6],endogenous NOS inhibitor
CC(C)C(=N)NCCC[C@H](N)C(=O)O [Compound 10],Inactivation (irreversible inhibition) of iNOS,[1],No inactivation was observed
"[2H]C([2H])([2H])C([2H])([2H])C(=N)NCCC[C@H](N)C(=O)O [Compound 26, (S)-2-amino-5-(propanimidamido-2,2,3,3,3-d5)pentanoic acid]",kinact,[1],0.073 min⁻¹
same,kinact/KI,[1],4.42 M⁻¹ s⁻¹
same,H/D ratio of KI,[1]; 8 versus 26,0.884 ± 0.068
same,Inactivation (irreversible inhibition) of iNOS,[1],inactivated iNOS
CCC(=N)NCCC[C@H](N)C(=O)O [Compound 8],kinact/KI,[1]; iNOS inactivation,5.17 ± 0.467 M⁻¹ s⁻¹
same,kinact,"[1]; iNOS inactivation, 37 °C",0.0743 ± 0.0073 min⁻¹
same,Ki,[1]; iNOS inactivation,243 ± 31.4 µM
same,Inactivation (irreversible inhibition) of iNOS,[1],"inactivators; also recorded: irreversible inhibitors; also recorded: weak irreversible inhibition; also recorded: time-, concentration-, and NADPH-dependent inhibitor"
same,% iNOS Dimer remaining after inactivation,[2],46 ± 2%
same,Substrate activity (NO generation / products),[3],no nitric oxide was formed
same,Heme lost by incubation with iNOS,[4],< 5%
same,Biliverdin formation,[4],No apparent heme loss or biliverdin formation; also recorded: no biliverdin could be detected
same,Heme loss,[4],No apparent heme loss
same,Metabolites from inactivation of iNOS,[5],none was detected; also recorded: no 22 was observed
N=CNCCC[C@H](N)C(=O)O [Compound 7],Inactivation (irreversible inhibition) of iNOS,[1],does not act as a substrate or as an inactivator; also recorded: did not inactivate iNOS
same,Substrate activity (NO generation / products),[3],does not act as a substrate
"CC(=N)NCCC[C@H](N)C(=O)O [Compound 4, N^5-(1-iminoethyl)-L-ornithine]",Inhibition type,[7],competitive
same,% iNOS Dimer remaining after inactivation,[2],51 ± 4%
same,Inactivation of iNOS,[8],"time-, concentration-, and NADPH-dependent iNOS inactivator"
same,Conversion of active site heme in iNOS to biliverdin,[9],convert the active site heme in iNOS to biliverdin IXα
"CN=C(NC)NCCCC(N)C(=O)O (stereo not shown) [Compound 6b, N^ω,N’^ω-dimethylarginine]",NOS inhibition,[6],inactive
"CC(=N)NCc1cccc(CN)c1 [Compound 1400W, N-(3-(aminomethyl)benzyl)acetamidine]",Conversion of active site heme in iNOS to biliverdin,[9],convert the active site heme in iNOS to biliverdin IXα
